Measured values pooled from the literature.
Protocols differ between the studies behind these lines.
MAK: Serine/threonine-protein kinase MAK (MAK, Homo sapiens, UniProt P20794)
ACSL4: Long-chain-fatty-acid--CoA ligase 4 (ACSL4, Homo sapiens, UniProt O60488)
RIOK3: Serine/threonine-protein kinase RIO3 (RIOK3, Homo sapiens, UniProt O14730)

Compound	target	test	setting	quantity	result
Cc1cc(S(=O)(=O)N[C@H]2CC[C@H](CN3CCN(c4ccc(C5CCC(=O)NC5=O)cc4F)CC3)CC2)ccc1Nc1ncc(C(F)(F)F)c(N2CCC[C@](C)(O)C2)n1 (stereo partly shown)	Cyclin-dependent kinase 7 (CDK7, Homo sapiens, UniProt P50613)	binding, competition with immobilised ligand	1 µM	remaining binding	55%
COc1cccc2c(N3CCC(CCP(=O)(O)O)CC3)ncnc12	Ectonucleotide pyrophosphatase/phosphodiesterase family member 1 (Enpp1, Mus musculus, UniProt P06802)	binding, SPR	–	residence time	9 min
C1=C/COCc2cc(ccc2OCCN2CCCC2)Nc2nccc(n2)-c2cccc(c2)COC/1	MAK	binding	0.1 µM	remaining binding	100%
CC1(COc2ccc(CC3SC(=O)NC3=O)cc2)CCCCC1 (stereo not shown)	ACSL4	enzyme activity, inhibitor	10 µM	inhibition	20%
C[C@]1(O)CCCN(c2nc(Nc3ccc(S(=O)(=O)N[C@H]4CC[C@H](CN5CCN(c6ccc(C7CCC(=O)NC7=O)cc6F)CC5)CC4)cc3F)ncc2C(F)(F)F)C1 (stereo partly shown)	RIOK3	binding, competition with immobilised ligand	1 µM	remaining binding	100%
COc1ccc2oc(-c3ccc4nc(N)oc4c3)c/c(=N\c3ccccc3NC(=O)CCN)c2c1	Death-associated protein kinase 1 (DAPK1, Homo sapiens, UniProt P53355)	binding	1 µM	remaining binding	104%
CCN1/C(=C/C(C)=O)Sc2ccc(F)cc21	5-hydroxytryptamine receptor 1B (HTR1B, Homo sapiens, UniProt P28222)	ligand displacement, radioligand	10 µM	inhibition	1.73%
CCCCC(=O)Nc1ccc(-c2ccc3ncn(CCC)c(=O)c3c2)cn1	MAK	binding, competition with immobilised ligand	0.5 µM	remaining binding	71%
C#Cc1cc(-c2cc(Nc3nc(N[C@@H](C)c4ccc(F)cn4)ncc3Cl)n[nH]2)ccc1C=O	Non-receptor tyrosine-protein kinase TNK1 (TNK1, Homo sapiens, UniProt Q13470)	enzyme activity, inhibitor	0.2 µM	inhibition	74.8%
CNS(=O)(=O)c1ccc(Nc2ncc(C(F)(F)F)c(N3CCC[C@](C)(O)C3)n2)c(C)c1	Mitogen-activated protein kinase 7 (MAPK7, Homo sapiens, UniProt Q13164)	binding, competition with immobilised ligand	1 µM	remaining binding	14%
O=C1NC(=O)C(Cc2ccc(N3CCN(c4ccccn4)CC3)cc2)S1 (stereo not shown)	ACSL4	enzyme activity, inhibitor	10 µM	inhibition	42%
C[C@]1(O)CCCN(c2nc(Nc3ccc(S(=O)(=O)N[C@H]4CC[C@H](CN5CCN(c6ccc(C7CCC(=O)NC7=O)cc6F)CC5)CC4)cc3Cl)ncc2C(F)(F)F)C1 (stereo partly shown)	RIOK3	binding, competition with immobilised ligand	1 µM	remaining binding	52%
O=C(/C=C/c1ccc(O)c(O)c1)O[C@H](Cc1ccc(O)c(O)c1)C(=O)O	Peroxiredoxin-1 (PRDX1, Homo sapiens, UniProt Q06830)	thermal stability, DSF	800 µM	ΔTm	9.31 °C
